Activity calls are given as the source filed them.

For one experiment, the system named is Mus musculus. Put plainly: Antidepressant activity in Swiss-Webster mouse assessed as prevention of reserpine-induced ptosis at 50 mg/kg, ip. The experiment is classed as functional, organism-based. Further details: dose 50 mg/kg.
`CN(C)C1CCc2[nH]c3c(F)cccc3c2C1` (stereo not drawn): the outcome was inactive.
On the same count and under the same terms, to `Cc1cccc2c3c([nH]c12)CCC(N(C)C)C3` (stereo not drawn) belongs “inactive”; to `CN(C)C1CCc2c(c3ccccc3n2CC(=O)O)C1` (stereo not drawn), “inactive”; to `CCc1cccc2[nH]c3c(c12)CC(N(C)C)CC3` (stereo not drawn), “Active”.
Consider `CN(C)C1CCc2[nH]c3c(Br)cccc3c2C1` (stereo not drawn), for which the result was inactive.
Still for that read-out and setting: to `CCOC(=O)CCn1c2c(c3ccccc31)CC(N(C)C)CC2` (stereo not drawn) belongs “inactive”; to `CN(C)C1CCc2[nH]c3c(C(F)(F)F)cccc3c2C1` (stereo not drawn), “inactive”; to `c1ccc2c3c([nH]c2c1)CCC(N1CCCCC1)C3` (stereo not drawn), “inactive”.
Still for that read-out and setting: to `COc1cc2[nH]c3c(c2cc1OC)CC(N(C)C)CC3` (stereo not drawn) belongs “inactive”; to `CN(C)C1CCc2[nH]c3c(OCc4ccccc4)cccc3c2C1` (stereo not drawn), “inactive”.
Same read-out and setting: as for `CN(C)C1CCc2[nH]c3cc(F)ccc3c2C1` (stereo not drawn), the entry is “inactive”; as for `Cc1cc2[nH]c3c(c2cc1C)CC(N(C)C)CC3` (stereo not drawn), “Active”.
Turning to `CN(C)C1CCc2c(c3ccccc3n2CCC(=O)O)C1` (stereo not drawn), the result was inactive.
On the same count and under the same terms, to `CCN(CC)CCNC1CCc2[nH]c3ccccc3c2C1` (stereo not drawn) belongs “inactive”.
The same measure, in the same setting: as for `CN(C)C1CCc2[nH]c3c(Cl)c(Cl)ccc3c2C1` (stereo not drawn), the entry is “Active”.
For `C=CCn1c2c(c3ccccc31)CC(N(C)C)CC2` (stereo not drawn), the outcome was inactive.
With `CN(C)C1CCc2[nH]c3c(Cl)cccc3c2C1` (stereo not drawn), the outcome was inactive.
Same read-out and setting: to `c1ccc2c3c([nH]c2c1)CCC(N1CCOCC1)C3` (stereo not drawn) belongs “inactive”.
For the molecule `CN(C(=O)c1ccccc1)C1CCc2[nH]c3c(F)cc(F)cc3c2C1` (stereo not drawn), the result was inactive.
Regarding `CN(C)C1CCc2[nH]c3ccc(F)cc3c2C1` (stereo not drawn), the result was inactive.
In the case of `CNC1CCc2[nH]c3c(F)cc(F)cc3c2C1` (stereo not drawn), the outcome was inactive.
On the same count and under the same terms, as for `Fc1cc(F)c2[nH]c3c(c2c1)CC(N1CCCCC1)CC3` (stereo not drawn), the entry is “inactive”; as for `c1ccc(N2CCN(C3CCc4[nH]c5ccccc5c4C3)CC2)cc1` (stereo not drawn), “inactive”.
Regarding `COc1cccc2c3c([nH]c12)CCC(N(C)C)C3` (stereo not drawn), the result was inactive.
The same measure, in the same setting: to `CN(C)C1CCc2[nH]c3c(O)cccc3c2C1` (stereo not drawn) belongs “inactive”; to `COc1cc(C(=O)OCCn2c3c(c4ccccc42)CC(N(C)C)CC3)cc(OC)c1OC` (stereo not drawn), “inactive”; to `Cc1cc(C)c2c3c([nH]c2c1)CCC(N(C)C)C3` (stereo not drawn), “Active”.
Same read-out and setting: to `CN(Cc1ccccc1)C1CCc2[nH]c3c(F)cc(F)cc3c2C1` (stereo not drawn) belongs “inactive”; to `Cc1ccc(Cl)c2[nH]c3c(c12)CC(N(C)C)CC3` (stereo not drawn), “Active”.
`Cc1ccc2[nH]c3c(c2c1)CC(N(C)C)CC3` (stereo not drawn): the outcome was inactive.
As for `CNC1CCc2[nH]c3cc(C)ccc3c2C1` (stereo not drawn), the result was Active.
The same measure, in the same setting: as for `CN(C)C1CCc2[nH]c3ccc(O)cc3c2C1` (stereo not drawn), the entry is “Active”; as for `CN(C)C1CCc2[nH]c3ccc(C(=O)O)cc3c2C1` (stereo not drawn), “inactive”; as for `CN(C)C1CCc2[nH]c3ccc(OCc4ccccc4)cc3c2C1` (stereo not drawn), “inactive”.
As for `Cc1cc(C)c2[nH]c3c(c2c1)CC(N(C)C)CC3` (stereo not drawn), the outcome was inactive.
On to `c1ccc2c3c([nH]c2c1)CCC(N1CCCC1)C3` (stereo not drawn), for which the outcome was inactive.
Same read-out and setting: as for `CN(C)C1CCc2[nH]c3ccc(Oc4ccccc4)cc3c2C1` (stereo not drawn), the entry is “inactive”.
For `CN(C)C1CCc2[nH]c3c(-c4ccccc4)cccc3c2C1` (stereo not drawn), the outcome was Active.
Same read-out and setting: to `CN(C)C1CCc2[nH]c3cc(O)ccc3c2C1` (stereo not drawn) belongs “inactive”.
Same read-out and setting: to `CN(C)C1CCc2[nH]c3c(Cl)cc(Cl)cc3c2C1` (stereo not drawn) belongs “inactive”; to `Cc1cccc2c1c1c(n2C)CCC(N(C)C)C1` (stereo not drawn), “Active”; to `CSc1cccc2c3c([nH]c12)CCC(N(C)C)C3` (stereo not drawn), “inactive”.
The same measure, in the same setting: to `NC1CCc2[nH]c3c(F)cc(F)cc3c2C1` (stereo not drawn) belongs “inactive”.

For the next experiment, the system named is Mus musculus. Put plainly: Antidepressant activity in Swiss-Webster mouse assessed as prevention of reserpine-induced ptosis at 1 to 50 mg/kg, ip. The experiment is classed as functional, organism-based. Summed up: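 Male Swiss-Webster mice (18-24 g) given test compounds intraperitoneally at 50, 30, 10, 1 and 0.5 mg/kg (free base), then scored for reserpine-induced ptosis. Active means a statistically significant decrease in ptosis (p < 0.05, two-tailed).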
On to `CN(C)CCCN1c2ccccc2Sc2ccc(Cl)cc21` [CHLORPROMAZINE], for which the result was inactive.

The test system of a further experiment is Mus musculus. Put plainly: Antidepressant activity in Swiss-Webster mouse assessed as prevention of reserpine-induced ptosis at 30 mg/kg, ip. More on the design: dose 30 mg/kg. The experiment is classed as functional, organism-based.
In the case of `CNC1CCc2[nH]c3ccccc3c2C1` (stereo not drawn), the outcome was Active.
The same measure, in the same setting: to `NC1CCc2[nH]c3ccccc3c2C1` (stereo not drawn) belongs “Active”; to `CN(C)C1CCc2[nH]c3c(F)cc(F)cc3c2C1` (stereo not drawn) [FLUCINDOLE], “inactive”; to `Cc1ccc(C)c2c3c([nH]c12)CCC(N(C)C)C3` (stereo not drawn), “Active”.
Same read-out and setting: to `CCn1c2c(c3ccccc31)CC(N(C)C)CC2` (stereo not drawn) belongs “Active”; to `COc1ccc2c3c([nH]c2c1)CCC(N(C)C)C3` (stereo not drawn), “Active”; to `Cc1cc(Cl)cc2[nH]c3c(c12)CC(N(C)C)CC3` (stereo not drawn), “Active”.
`CN(C)C1CCc2[nH]c3cccc(C(F)(F)F)c3c2C1` (stereo not drawn): the outcome was Active.
With `COc1ccc(Cl)c2c3c([nH]c12)CCC(N(C)C)C3` (stereo not drawn), the outcome was Active.
`CCOC(=O)c1cccc2[nH]c3c(c12)CC(N(C)C)CC3` (stereo not drawn): the result was Active.

A further experiment deals with Mus musculus. Kind of experiment: Antidepressant activity in Swiss-Webster mouse assessed as prevention of reserpine-induced ptosis at 10 to 50 mg/kg, ip. The experiment is classed as functional, organism-based.
Turning to `CN(C)CCCN1c2ccccc2CCc2ccccc21`, the result was Active.
The same measure, in the same setting: as for `CN(C)C1CCc2[nH]c3ccccc3c2C1` (stereo not drawn) [CYCLINDOLE], the entry is “Active”; as for `Cc1cccc2[nH]c3c(c12)CC(N(C)C)CC3` (stereo not drawn), “Active”.

The test system of another experiment is Mus musculus. Put plainly: Antidepressant activity in Swiss-Webster mouse assessed as prevention of reserpine-induced ptosis at 30 to 50 mg/kg, ip. The class given is functional, organism-based.
Take `CN(C)C1CCc2[nH]c3c(F)cc(F)cc3c2C1` (stereo not drawn) [FLUCINDOLE]: the result was inactive.

The test system of another experiment is Rattus norvegicus. Kind of experiment: Antipsychotic activity in po dosed Sprague-Dawley rat assessed as prevention of d-amphetamine-induced stereotyped behavior measured for 1 min after 90, 100, and 110 mins injection of amphetamine. The class given is functional. Summed up: (§1)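 Male Sprague-Dawley rats, 100-130 g, given compound orally at graded doses (free base), starting at 32 mg/kg, 4 h before d-amphetamine sulfate sc at 3.7 mg/kg (free base). One-minute observations at 90, 100 and 110 min. ED50 with confidence limits calculated.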
With `CN(C)C1CCc2[nH]c3c(F)cc(F)cc3c2C1` (stereo not drawn) [FLUCINDOLE], the ED50 – broadly, the dose that gives a 50% effect, or the effect in half of the subjects – was 1.4 mg/kg.
On the same count and under the same terms, to `CN(C)C1CCc2[nH]c3ccccc3c2C1` (stereo not drawn) [CYCLINDOLE] belongs 10.3 mg/kg; to `CN(C)CCCN1c2ccccc2Sc2ccc(Cl)cc21` [CHLORPROMAZINE], 8.6 mg/kg.

A further experiment relates to Mus musculus. Put plainly: Antidepressant activity in Swiss-Webster mouse assessed as prevention of reserpine-induced ptosis at 10 mg/kg, ip. The experiment is classed as functional, organism-based. Further details: dose 10 mg/kg.
For the molecule `CNC1CCc2[nH]c3cccc(C)c3c2C1` (stereo not drawn), the outcome was Active.
The same measure, in the same setting: to `CN(C)CCCn1c2c(c3ccccc31)CC(N(C)C)CC2` (stereo not drawn) belongs “inactive”.
With `CCCNC1CCc2[nH]c3ccccc3c2C1` (stereo not drawn), the result was inactive.
Still for that read-out and setting: as for `CN(C)C1CCc2c(c3ccccc3n2Cc2ccc(Cl)cc2)C1` (stereo not drawn), the entry is “inactive”.
Still for that read-out and setting: to `CCCCNC1CCc2[nH]c3ccccc3c2C1` (stereo not drawn) belongs “inactive”; to `COc1ccc2[nH]c3c(c2c1)CC(N(C)C)CC3` (stereo not drawn), “inactive”; to `CCc1cccc2c3c([nH]c12)CCC(N(C)C)C3` (stereo not drawn), “Active”.
As to `CN(C)C1CCc2[nH]c3cccc(F)c3c2C1` (stereo not drawn), the result was Active.
Consider `CCCc1cccc2c3c([nH]c12)CCC(N(C)C)C3` (stereo not drawn), for which the outcome was Active.
In the case of `CN(C)C1CCc2[nH]c3ccccc3c2C1` (stereo not drawn) [CYCLINDOLE], the outcome was Active.
The same measure, in the same setting: as for `CCNC1CCc2[nH]c3ccccc3c2C1` (stereo not drawn), the entry is “inactive”; as for `Cc1ccc2c3c([nH]c2c1)CCC(N(C)C)C3` (stereo not drawn), “Active”; as for `CN(C)C1CCc2c(c3ccccc3n2Cc2ccccc2)C1` (stereo not drawn), “inactive”.
Take `CN(C)C1CCc2c(c3ccccc3n2C)C1` (stereo not drawn): the result was inactive.
As for `CN(C)CCn1c2c(c3ccccc31)CC(N(C)C)CC2` (stereo not drawn), the outcome was inactive.
For `CCOC(=O)Cn1c2c(c3ccccc31)CC(N(C)C)CC2` (stereo not drawn), the result was Active.
Take `Cc1cc(Cl)c2c3c([nH]c2c1)CCC(N(C)C)C3` (stereo not drawn): the result was Active.
Still for that read-out and setting: as for `CC(=O)NC1CCc2[nH]c3ccccc3c2C1` (stereo not drawn), the entry is “inactive”; as for `Cc1cccc2[nH]c3c(c12)CC(N(C)C)CC3` (stereo not drawn), “Active”; as for `Cc1ccc(F)c2[nH]c3c(c12)CC(N(C)C)CC3` (stereo not drawn), “Active”.

In the next experiment the test system is Rattus norvegicus. Put plainly: Antipsychotic activity in Sprague-Dawley rat assessed as prevention of d-amphetamine-induced stereotyped behavior at 32 mg/kg, po measured for 1 min after 90, 100, and 110 mins injection of amphetamine. The class given is functional, organism-based. Further details: dose 32 mg/kg. Summed up:
as §1
With `CN(C)CCCN1c2ccccc2CCc2ccccc21`, the outcome was inactive.
Still for that read-out and setting: to `Cc1cccc2[nH]c3c(c12)CC(N(C)C)CC3` (stereo not drawn) belongs “inactive”.
